Results reported in ChEMBL document CHEMBL1153001 (Eur J Med Chem, 2009).

How the values were obtained:
[1] = tested on: Human alphaherpesvirus 3; assay: Ratio of compound EC50 to Acyclovir EC50 for Varicella zoster virus YS infected in human HEL cells assessed as inhibition of virus induced cytopathicity after 5 days; assay type: functional
[2] = tested on: Human alphaherpesvirus 3; assay: Antiviral activity against thymidine kinase deficient Varicella zoster virus 07/1 infected in human HEL cells assessed as inhibition of virus-induced cytopathicity after 5 days; assay type: functional, organism-based; settings: Human alphaherpesvirus 3, 07/1, HEL, 120 h
Procedure, shortened: (§1)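 Confluent HEL cell cultures infected with 20 PFU/well VZV; after 2 h adsorption, residual virus removed and serial compound dilutions added. Incubated 5 days at 37 °C, 5% CO2, then fixed and stained. Plaques counted against untreated control.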

[3] = Cytotoxicity against human HEL cells assessed as microscopically detectable morphological alterations after 3 days; assay type: cell-based
Procedure, shortened: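 HEL cell cultures exposed to varying compound concentrations. Cells examined microscopically for changes in morphology. MCC = lowest concentration producing a detectable alteration of cell morphology.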

[4] = tested on: Human betaherpesvirus 5; assay: Antiviral activity against human cytomegalovirus Davis infected in human HEL cells assessed as inhibition of virus-induced cytopathicity after 7 days post infection; assay type: functional, organism-based; settings: Human betaherpesvirus 5, Davis, 168 h
Procedure, shortened: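 Confluent HEL cell cultures in microtiter plates inoculated with 100 PFU CMV. After 2 h adsorption, residual virus removed and cells incubated with varying compound concentrations. Read once cytopathicity was complete in virus controls, usually 7 days post-infection. EC50 = concentration giving 50% reduction in plaque formation/cytopathicity.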

[5] = tested on: Human alphaherpesvirus 3; assay: Antiviral activity against Varicella zoster virus YS infected in human HEL cells assessed as inhibition of virus induced cytopathicity after 5 days; assay type: functional, organism-based; settings: Human alphaherpesvirus 3, YS, 120 h
Procedure, shortened: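 Confluent HEL cell cultures infected with 20 PFU/well VZV; after 2 h adsorption, residual virus removed and serial compound dilutions added. Incubated 5 days at 37 °C, 5% CO2, then fixed and stained. Plaques counted against untreated control. EC50 = concentration cutting plaque formation by 50%.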

[6] = tested on: Human alphaherpesvirus 3; assay: Antiviral activity against Varicella zoster virus OKA infected in human HEL cells assessed as inhibition of virus-induced cytopathicity after 5 days; assay type: functional, organism-based; settings: Human alphaherpesvirus 3, OKA, 120 h; procedure, shortened: as §1
[7] = tested on: Human alphaherpesvirus 3; assay: Ratio of compound EC50 to Acyclovir EC50 for Varicella zoster virus OKA infected in human HEL cells assessed as inhibition of virus induced cytopathicity after 5 days; assay type: functional
[8] = Cytotoxicity against human HEL cells assessed as reduction in cell growth after 3 days; assay type: cell-based
Procedure, shortened: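 HEL cell suspensions seeded into wells holding varying compound concentrations. Grown 3 days at 37 °C in humidified CO2 incubator. Viable cells counted with a Coulter Counter. CC50 = concentration lowering viable cell number by 50%.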

[9] = tested on: Human betaherpesvirus 5; assay: Antiviral activity against human cytomegalovirus AD169 infected in human HEL cells assessed as inhibition of virus-induced cytopathicity after 7 days post infection; assay type: functional, organism-based; settings: Human betaherpesvirus 5, AD169, HEL, 168 h
Procedure, shortened: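 Confluent HEL cell cultures in microtiter plates inoculated with 100 PFU CMV. After 2 h adsorption, residual virus removed and cells incubated with varying compound concentrations. Read once cytopathicity was complete in virus controls, usually 7 days post-infection.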

[10] = tested on: Human alphaherpesvirus 3; assay: Ratio of compound EC50 to RA-5021 EC50 for Varicella zoster virus OKA infected in human HEL cells assessed as inhibition of virus induced cytopathicity after 5 days; assay type: functional
[11] = tested on: Human alphaherpesvirus 3; assay: Ratio of compound EC50 to RA-5021 EC50 for Varicella zoster virus YS infected in human HEL cells assessed as inhibition of virus induced cytopathicity after 5 days; assay type: functional

Structure (SMILES) | EC50 [2] | EC50 [4] | EC50 [5] | EC50 [6] | EC50 [9] | Ratio EC50 [1] | MCC at 72 h [3] | Ratio EC50 [7] | CC50 at 72 h [8] | Ratio EC50 [10] | Ratio EC50 [11]
O=c1c2ncn(COCCO)c2nc2[nH]c(-c3ccc(Br)s3)cn12 | > 100 µM | 100 µM | 10 µM | 8.7 µM | > 100 µM |  | > 100 µM |  | > 100 µM |  | 
O=c1c2ncn(CC3(CO)CC3CO)c2nc2[nH]c(-c3ccccc3)cn12 (centres undefined) |  |  |  |  |  |  |  |  |  | 3 | 2
O=c1c2ncn(COCCO)c2nc2[nH]c(-c3ccco3)cn12 | > 100 µM | > 100 µM |  | 16.4 µM | > 100 µM |  | > 100 µM |  | > 100 µM |  | 
Nc1nc2c(ncn2COCCO)c(=O)[nH]1 [ACYCLOVIR] |  | 45 µM | 2 µM |  |  |  |  |  | 782 µM |  | 
O=c1[nH]c(=O)n([C@H]2C[C@H](O)[C@@H](CO)O2)cc1/C=C/Br [BRIVUDINE] | 157 µM |  | 0.026 µM |  |  |  | > 1200 µM |  | 432 µM |  | 
Nc1ccn(C[C@@H](CO)OCP(=O)(O)O)c(=O)n1 [CIDOFOVIR] |  |  |  |  | 1.6 µM |  | ≥ 254 µM |  | 54 µM |  | 
Nc1nc2c(ncn2COC(CO)CO)c(=O)[nH]1 [GANCICLOVIR] | 2.5 µM |  | 1.1 µM | 0.59 µM | 12.6 µM |  | > 1580 µM |  | 221 µM |  | 

Further lines, with some results ahead:

EC50 [2] | EC50 [4] | EC50 [5] | EC50 [6] | EC50 [9] | Structure (SMILES) | Ratio EC50 [1] | MCC at 72 h [3] | Ratio EC50 [7] | CC50 at 72 h [8] | Ratio EC50 [10] | Ratio EC50 [11]
25.8 µM | 44.7 µM | 0.3 µM | 0.13 µM | 100 µM | Nc1nc(O)c2ncn(CC3(CO)CC3CO)c2n1 (centres undefined) | 7 | > 100 µM | 14 | > 100 µM |  | 
71.5 µM | 50.2 µM | 0.38 µM | 0.32 µM | > 100 µM | O=c1c2ncn(CC3(CO)CC3CO)c2nc2[nH]c(-c3cccs3)cn12 (centres undefined) |  | > 100 µM |  | > 100 µM | 2.5 | 1.3
> 100 µM | 76.5 µM | 0.87 µM | 0.93 µM | > 100 µM | O=c1c2ncn(CC3(CO)CC3CO)c2nc2[nH]c(-c3ccc(Br)s3)cn12 (centres undefined) |  | > 100 µM |  | > 100 µM | 7 | 2.9
> 100 µM | 100 µM | 7.9 µM | 5.8 µM | > 100 µM | O=c1c2ncn(COCCO)c2nc2[nH]c(-c3cccs3)cn12 |  | > 100 µM |  | > 100 µM |  | 
> 100 µM | > 100 µM | 0.64 µM | 0.42 µM | > 100 µM | O=c1c2ncn(CC3(CO)CC3CO)c2nc2[nH]c(-c3ccco3)cn12 (cis isomer) |  | > 100 µM |  | > 100 µM | 3.2 | 2.1
